Measurements pooled from the literature.
Target: Cyclin-dependent kinase 5 (CDK5, Homo sapiens, UniProt Q00535)

SMILES	test	conditions	remaining binding
CCN1CCN(Cc2ccc(C(=O)Nc3ccc(C)c(Oc4ccc5c(c4)CC(=O)N5)c3)cc2C(F)(F)F)CC1	binding, competition with immobilised ligand	1 µM	100%
F[C@@H]1CCN(c2nccc(-c3cnn4ncccc34)n2)C1	binding	1 µM	100%
CNCc1ccccc1-c1csc([C@H](C)Nc2nc(C)nc3cc(OC)c(OC)cc23)c1	cell-free assay, competition with immobilised ligand	1 µM	98%
C[C@@H]1CCN(c2nccc(-c3cnn4ncccc34)n2)C1	binding	1 µM	100%
COc1cnc(Nc2cccc(S(N)(=O)=O)c2)nc1N1CCN(c2ccccc2)C(=O)C1	binding, competition with immobilised ligand	1 µM	100%
c1cncc(-c2cccc(Nc3nccc(NC4CCCCC4)n3)c2)c1	binding, competition with immobilised ligand	10 µM	81%
O=c1nc(-c2ccccn2)sc2ccccc12	binding, competition with immobilised ligand	1 µM	85%
Cc1cnc(Nc2ccc(C(=O)N3CCC(N4CCCC4)CC3)cc2)nc1-c1cc2ccccc2s1	binding, competition with immobilised ligand	1 µM	76%
O=C(Nc1c[nH]nc1C(=O)NC1CCNCC1)c1cc(F)cc(F)c1	binding, competition with immobilised ligand	1 µM	100%
CNC(=O)[C@@H]1CC[C@@H](n2c(-c3ccc4cnccc4c3)nc3ccc(C(=O)NCc4cccc(C(N)=O)c4)cc32)C1	binding, competition with immobilised ligand	1 µM	89%
C[C@@H]1CN(c2cc(-c3nn(C)c4ccc(OC5(C)CC5)cc34)ncn2)C[C@H](C)O1	cell-free assay, competition with immobilised ligand	1 µM	100%
c1cnn2ncc(-c3ccnc(N4CCC45COC5)n3)c2c1	binding	1 µM	99%
CC1=C(C#N)C(c2ccc3c(c2)c(NC(=O)c2ccccc2C)nn3C)C(C#N)=C(C)N1	cell-free assay, competition with immobilised ligand	1 µM	87%
CN(c1nccc(-c2cnn3ncccc23)n1)C1CC1	binding	1 µM	100%
Cc1cc(NC(=O)c2cccc(S(F)(F)(F)(F)F)c2)cc(-n2ccn3nc(-c4cccnc4)cc23)c1	cell-free assay, competition with immobilised ligand	1 µM	100%
CN(C)c1nccc(-c2cnc3ncccn23)n1	binding	1 µM	91%
COc1ncc2cc3ccccc3nc2c1C#N	cell-free assay, competition with immobilised ligand	5 µM	100%
CN(C)c1ncc(F)c(-c2cnn3ncccc23)n1	binding	1 µM	82%
CNC(=O)Nc1ccc2c(c1)CC[C@@]21OC(=O)N(CC(=O)N(Cc2ccc(F)cc2)[C@@H](C)C(F)(F)F)C1=O	cell-free assay, competition with immobilised ligand	1 µM	84%
O=C(NCCCN1CCOCC1)c1ccc(Nc2ncc(Cl)c(-c3ccc(Cl)s3)n2)cc1	binding, competition with immobilised ligand	1 µM	42%
C[C@@H]1CN(c2cc(-c3n[nH]c4ccc(OC5(C)CC5)cc34)ncn2)C[C@H](C)O1	cell-free assay, competition with immobilised ligand	0.1 µM	100%
O=C(c1ccc(Nc2ncc(Cl)c(-c3cc4ccccc4s3)n2)cc1)N1CCC(N2CCCC2)CC1	binding, competition with immobilised ligand	1 µM	42%
